Test results from PMC3256319 (Investigational New Drugs, 2010).
Where “and” joins values, the source holds several entries; their conditions need not be identical. Equal values may be shown once.

Key:
[1] = system: axitinib metabolism in human liver microsomes; format: in vitro ADME; details: probe axitinib
[2] = Intrinsic clearance converted from in vivo systemic clearance; parameters: species or system human healthy volunteers
[3] = Blood pressure change from baseline in crossover study; format: in vivo, human healthy volunteers
Summary of the method: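 Randomized two-way crossover in healthy volunteers with placebo on day –1 and a 14-day washout. In one arm, a single oral 5-mg dose was given on day 1 after an overnight fast of at least 8 h. In the other, oral ketoconazole 400 mg/day was given on days 1–7, with the 5-mg dose given alongside it on day 4. BP was measured before blood sampling at PK timepoints and at 10 h post-dose, expressed as time-matched change from baseline. Analysis required at least one baseline and one post-baseline reading.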

[4] = format: in vivo, human healthy volunteers
[5] = ketoconazole 400 mg; based on IC50 in human liver microsomal preparations
tumor growth = details: pre-clinical tumor growth inhibition studies; cited from earlier work
[6] = concurrent administration of phenytoin, one patient; cited from earlier work
Safety and tolerability = format: in vivo, human healthy volunteers
Summary of the method: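 Healthy volunteers in a randomized crossover separated by a 14-day washout. Treatments were a single fasted oral 5-mg dose on day 1, or ketoconazole 400 mg/day on days 1–7 with the 5-mg dose on day 4. Safety was monitored through adverse events, vital signs, ECGs, laboratory tests and physical examinations. AEs were graded by NCI CTCAE v3.0. All subjects receiving at least one dose of any study medication were included.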

[7] = cited from earlier work
[8] = axitinib in combination with ketoconazole
[9] = in the presence of ketoconazole

CC(=O)N1CCN(c2ccc(OCC3COC(Cn4ccnc4)(c4ccc(Cl)cc4Cl)O3)cc2)CC1 (stereo not drawn) [Ketoconazole, ketoconazole] gave an IC50 [1] of 400 nM.
With CNC(=O)c1ccccc1Sc1ccc2c(/C=C/c3ccccn3)n[nH]c2c1 [Axitinib] the “clearance attributed to non-metabolic pathways, share” value ([2]; remaining clearance) was 20%, the “contribution of CYP3A to total CLint” value ([2]; sensitivity analyses) was 50% and the “contribution of glucuronidation to total CLint” value ([2]; sensitivity analyses) was 30%. For the same molecule, the “mean time-matched changes from baseline in BP” value [3, 8] was “minimal”, the “mean time-matched changes from baseline in BP” value ([3]; axitinib treatment alone) was “minimal” and the “pre-dose axitinib plasma concentration” value ([4]; all pre-dose samples, below lower limit of quantification) was under 0.100 ng/mL. For the same molecule, the half-life ([4]; human, plasma, oral, 5 mg) was 9.44 h, the “fold increase in axitinib geometric mean AUC0–∞ observed clinically” value [4, 9] was 2.06 fold and ~ 2 fold and the “fold increase in axitinib geometric mean Cmax observed clinically” value [4, 9] was 1.50 fold and ~ 1.5 fold. The “predicted fold increase in axitinib geometric mean AUC0–∞” value [5] was 1.8 fold, the “predicted fold increase in axitinib geometric mean Cmax” value [5] was 1.5 fold and the effective axitinib concentration (tumor growth) was 0.28 to 0.85 nmol/L. For the same molecule, the “fold reduction of axitinib AUC0–24” value [6] was “approximately 10 fold”, the “fold reduction of axitinib Cmax” value [6] was “approximately 10 fold” and the tolerability (Safety and tolerability; axitinib alone, single 5-mg dose) was “well tolerated”. The tolerability (Safety and tolerability; [8]) was “well tolerated”, the “average axitinib plasma concentration in clinical trials” value ([7]; after dosing 5 mg twice daily) was 0.19 ± 0.12 nmol/L and the “effective plasma terminal half-life” value [7] was 2 to 5 h. For the same molecule, the oral absolute bioavailability [7] was “approximately 58%” and the “time of peak plasma concentrations after dosing” value ([7]; oral, fed state) was 1 to 4 h.
